Columns and labels:
L1210 = assay: Antiproliferative activity against mouse L1210 cells after 48 hrs by Coulter counter method; assay type: functional, cell-based; conditions: L1210, 48 h
How it was run: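 Cell count assay in 96-well microtiter plates; (5–7.5) × 10⁴ tumor cells per well plus test compound. Cells proliferated at 37 °C in humidified CO₂-controlled atmosphere, 48 h for murine leukemia L1210, 72 h for human lymphocytic CEM and cervix carcinoma HeLa. Counted by Coulter counter; IC₅₀ is the concentration that inhibits proliferation by 50%.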

SR = assay: Cytotoxicity against human SR cells after 48 hrs by SRB assay; assay type: functional; conditions: for GI50: read-out: GI50
KM12 = assay: Cytotoxicity against human KM12 cells after 48 hrs by SRB assay; assay type: functional; conditions: KM12, 48 h; for GI50: read-out: GI50
SNB-19 [1] = assay: Cytotoxicity against human SNB19 cells after 48 hrs by SRB assay; assay type: functional; conditions: SNB-19, 48 h; for GI50: read-out: GI50; for CC50: read-out: LC50 (the source's name); for TGI: read-out: TGI
U-251 = assay: Cytotoxicity against human U251 cells after 48 hrs by SRB assay; assay type: functional; conditions: U-251, 48 h; for GI50: read-out: GI50
M14 [2] = assay: Cytotoxicity against human M14 cells after 48 hrs by SRB assay; assay type: functional; conditions: M14, 48 h; for GI50: read-out: GI50; for CC50: read-out: LC50 (the source's name); for TGI: read-out: TGI
OVCAR-4 = assay: Cytotoxicity against human OVCAR4 cells after 48 hrs by SRB assay; assay type: functional; conditions: OVCAR-4, 48 h; for GI50: read-out: GI50
A498 = assay: Cytotoxicity against human A498 cells after 48 hrs by SRB assay; assay type: functional; conditions: A498, 48 h; for GI50: read-out: GI50; for CC50: read-out: LC50 (the source's name); for TGI: read-out: TGI
T47D = assay: Cytotoxicity against human T47D cells after 48 hrs by SRB assay; assay type: functional; conditions: for CC50: read-out: pLC50 (the source's name) (converted)
NCI-H226 [3] = assay: Growth inhibition of human NCI-H226 cells assessed as cell growth at 10^-8 M incubated for 48 hrs by sulforhodamine B assay relative to control; assay type: functional; conditions: NCI-H226, 48 h, read-out: Activity
MDA-MB-468 [4] = assay: Growth inhibition of human MDA-MB-468 cells assessed as cell growth at 10^-8 M incubated for 48 hrs by sulforhodamine B assay relative to control; assay type: functional; conditions: MDA-MB-468, 48 h, read-out: Activity
A549 = assay: Growth inhibition of human A549/ATCC cells assessed as cell growth at 10^-7 M incubated for 48 hrs by sulforhodamine B assay relative to control; assay type: functional; conditions: A549, 48 h, read-out: Activity
HOP-62 = assay: Growth inhibition of human HOP62 cells assessed as cell growth at 10^-7 M incubated for 48 hrs by sulforhodamine B assay relative to control; assay type: functional; conditions: HOP-62, 48 h, read-out: Activity
NCI-H23 = assay: Growth inhibition of human NCI-H23 cells assessed as cell growth at 10^-7 M incubated for 48 hrs by sulforhodamine B assay relative to control; assay type: functional; conditions: NCI-H23, 48 h, read-out: Activity
HCC 2998 = assay: Growth inhibition of human HCC2998 cells assessed as cell growth at 10^-7 M incubated for 48 hrs by sulforhodamine B assay relative to control; assay type: functional; conditions: HCC 2998, 48 h, read-out: Activity
ACHN = assay: Growth inhibition of human ACHN cells assessed as cell growth at 10^-7 M incubated for 48 hrs by sulforhodamine B assay relative to control; assay type: functional; conditions: read-out: Activity
SN12C = assay: Growth inhibition of human SN12C cells assessed as cell growth at 10^-7 M incubated for 48 hrs by sulforhodamine B assay relative to control; assay type: functional; conditions: read-out: Activity
MDA-MB-468 [5] = assay: Growth inhibition of human MDA-MB-468 cells assessed as cell growth at 10^-7 M incubated for 48 hrs by sulforhodamine B assay relative to control; assay type: functional; conditions: MDA-MB-468, 48 h, read-out: Activity
NCI-H226 [6] = assay: Growth inhibition of human NCI-H226 cells assessed as cell growth at 10^-6 M incubated for 48 hrs by sulforhodamine B assay relative to control; assay type: functional; conditions: NCI-H226, 48 h, read-out: Activity
SW-620 = assay: Growth inhibition of human SW620 cells assessed as cell growth at 10^-6 M incubated for 48 hrs by sulforhodamine B assay relative to control; assay type: functional; conditions: SW-620, 48 h, read-out: Activity
OVCAR-5 = assay: Growth inhibition of human OVCAR5 cells assessed as cell growth at 10^-6 M incubated for 48 hrs by sulforhodamine B assay relative to control; assay type: functional; conditions: OVCAR-5, 48 h, read-out: Activity
TK-10 = assay: Growth inhibition of human TK10 cells assessed as cell growth at 10^-6 M incubated for 48 hrs by sulforhodamine B assay relative to control; assay type: functional; conditions: TK-10, 48 h, read-out: Activity
MDA-MB-231 [7] = assay: Growth inhibition of human MDA-MB-231 cells assessed as cell growth at 10^-6 M incubated for 48 hrs by sulforhodamine B assay relative to control; assay type: functional; conditions: MDA-MB-231, 48 h, read-out: Activity
SNB-19 [8] = assay: Growth inhibition of human SNB19 cells assessed as cell growth at 10^-5 M incubated for 48 hrs by sulforhodamine B assay relative to control; assay type: functional; conditions: SNB-19, 48 h, read-out: Activity
M14 [9] = assay: Growth inhibition of human M14 cells assessed as cell growth at 10^-5 M incubated for 48 hrs by sulforhodamine B assay relative to control; assay type: functional; conditions: M14, 48 h, read-out: Activity
CCRF-CEM = assay: Growth inhibition of human CCRF-CEM cells assessed as cell growth at 10^-4 M incubated for 48 hrs by sulforhodamine B assay relative to control; assay type: functional; conditions: read-out: Activity
IGROV-1 = assay: Growth inhibition of human IGROV1 cells assessed as cell growth at 10^-4 M incubated for 48 hrs by sulforhodamine B assay relative to control; assay type: functional; conditions: IGROV-1, 48 h, read-out: Activity
MDA-MB-231 [10] = assay: Growth inhibition of human MDA-MB-231 cells assessed as cell growth at 10^-4 M incubated for 48 hrs by sulforhodamine B assay relative to control; assay type: functional; conditions: MDA-MB-231, 48 h, read-out: Activity
HUVEC = assay: Antiproliferative activity against HUVEC cells after 4 days by Coulter counter method; assay type: cell-based; conditions: Homo sapiens, 96 h
How it was run: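 Primary HUVEC, primary HMVEC-d and the HMEC-1 line seeded at 20,000 cells/well in gelatin-coated plates in EC growth medium (EGM2). After overnight incubation, 5-fold compound dilutions added. Cells proliferated four days with compound, then trypsinized and counted by Coulter counter to derive IC₅₀.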

SNB-75 = assay: Growth inhibition of human SNB75 cells assessed as cell growth at 10^-6 M incubated for 48 hrs by sulforhodamine B assay relative to control; assay type: functional; conditions: SNB-75, 48 h, read-out: Activity
[11] = read-out: pLC50 (the source's name) (converted)
[12] = read-out: LC50 (the source's name)

SMILES: C#C[C@@]1(O)[C@@H](CO)O[C@@H](n2cc(Br)c3c(N)ncnc32)[C@@H]1O
- IC50 (L1210): 28 nM
- GI50 (SR): 43.8 to 84.5 nM
- TGI (SR; read-out: TGI): > 100000 nM
- CC50 (SR; [11]): > 100000 nM
- TGI (SR; read-out: pTGI): > 100000 nM
- GI50 (KM12): 94.6 to 121 nM
- TGI (KM12; read-out: TGI): > 100000 nM
- CC50 (KM12; [11]): > 100000 nM
- TGI (KM12; read-out: pTGI (converted)): > 100000 nM
- GI50 (SNB-19 [1]): 17.4 to 211 nM
- CC50 (SNB-19 [1]): > 100000 nM
- TGI (SNB-19 [1]): 777 to 100000 nM
- GI50 (U-251): 13.2 to 30.9 nM
- CC50 (U-251; [12]): > 100000 nM
- GI50 (M14 [2]): 145 to 353 nM
- CC50 (M14 [2]): 75300 to 100000 nM
- TGI (M14 [2]): 12900 to 14200 nM
- GI50 (OVCAR-4): 296 to 452 nM
- CC50 (OVCAR-4; [12]): > 100000 nM
- TGI (OVCAR-4; read-out: TGI): > 100000 nM
- TGI (OVCAR-4; read-out: pTGI (converted)): > 100000 nM
- GI50 (A498): 185 to 280 nM
- CC50 (A498): 940 to 4210 nM
- TGI (A498): 417 to 828 nM
- GI50 (T47D; read-out: GI50): 17.3 to 43.2 nM
- TGI (T47D; read-out: TGI): 177 nM
- CC50 (T47D): > 100000 nM
- TGI (T47D; read-out: pTGI (converted)): 178 nM
- growth at 0.01 µM (NCI-H226 [3]): 96 to 98%
- growth at 0.01 µM (MDA-MB-468 [4]): 88 to 99%
- growth at 0.1 µM (A549): 48 to 80%
- growth at 0.1 µM (HOP-62): 68 to 86%
- growth at 0.1 µM (NCI-H23): 61 to 70%
- growth at 0.1 µM (HCC 2998): 73 to 80%
- growth at 0.1 µM (ACHN): 75%
- growth at 0.1 µM (SN12C): 31 to 69%
- growth at 0.1 µM (MDA-MB-468 [5]): 56 to 87%
- growth at 1 µM (NCI-H226 [6]): 27 to 66%
- growth at 1 µM (SW-620): 4 to 9%
- growth at 1 µM (OVCAR-5): 33 to 56%
- growth at 1 µM (TK-10): 17 to 27%
- growth at 1 µM (MDA-MB-231 [7]): 2 to 8%
- growth at 10 µM (SNB-19 [8]): 1%
- growth at 10 µM (M14 [9]): 6 to 11%
- growth at 100 µM (CCRF-CEM): 3 to 4%
- growth at 100 µM (IGROV-1): -2%
- growth at 100 µM (MDA-MB-231 [10]): 9%
- IC50 (HUVEC): 18 nM

SMILES: C#C[C@@]1(O)[C@@H](CO)O[C@@H](n2cc(I)c3c(N)ncnc32)[C@@H]1O
- IC50 (L1210): 56 nM
- GI50 (SR): 182 to 378 nM
- CC50 (SR; [12]): > 100000 nM
- TGI (SR; read-out: TGI): 8150 to 100000 nM
- GI50 (KM12): 92.8 to 99.8 nM
- CC50 (KM12; [12]): > 100000 nM
- TGI (KM12; read-out: TGI): > 100000 nM
- TGI (KM12; read-out: pTGI (converted)): > 100000 nM
- GI50 (SNB-19 [1]): 53.5 to 185 nM
- CC50 (SNB-19 [1]): > 100000 nM
- TGI (SNB-19 [1]): 25000 to 100000 nM
- GI50 (U-251): 67.3 to 80.2 nM
- TGI (U-251; read-out: TGI): 10200 to 100000 nM
- CC50 (U-251; [11]): > 100000 nM
- GI50 (M14 [2]): 393 to 611 nM
- CC50 (M14 [2]): 55500 to 100000 nM
- TGI (M14 [2]): 8470 to 10700 nM
- GI50 (OVCAR-4): 563 to 1160 nM
- TGI (OVCAR-4; read-out: TGI): > 100000 nM
- CC50 (OVCAR-4; [11]): > 100000 nM
- TGI (OVCAR-4; read-out: pTGI (converted)): > 100000 nM
- GI50 (A498): 211 to 453 nM
- CC50 (A498): 4690 to 6400 nM
- TGI (A498): 1030 to 1980 nM
- TGI (T47D; read-out: TGI): 51 to 315 nM
- GI50 (T47D; read-out: pGI50 (converted)): < 10 nM
- CC50 (T47D): > 100000 nM
- growth at 0.01 µM (NCI-H226 [3]): 84 to 97%
- growth at 0.01 µM (MDA-MB-468 [4]): 81 to 93%
- growth at 0.1 µM (A549): 69 to 80%
- growth at 0.1 µM (HOP-62): 72 to 75%
- growth at 0.1 µM (NCI-H23): 67 to 75%
- growth at 0.1 µM (HCC 2998): 70 to 75%
- growth at 0.1 µM (ACHN): 72%
- growth at 0.1 µM (SN12C): 43 to 54%
- growth at 0.1 µM (MDA-MB-468 [5]): 65 to 68%
- growth at 1 µM (NCI-H226 [6]): 57 to 70%
- growth at 1 µM (SW-620): 12 to 17%
- growth at 1 µM (SNB-75): 27 to 39%
- growth at 1 µM (OVCAR-5): 43 to 64%
- growth at 1 µM (TK-10): 34 to 39%
- growth at 1 µM (MDA-MB-231 [7]): 17 to 27%
- growth at 10 µM (SNB-19 [8]): 2 to 3%
- growth at 100 µM (CCRF-CEM): 2 to 8%
- growth at 100 µM (IGROV-1): 2 to 3%
- growth at 100 µM (MDA-MB-231 [10]): 11 to 12%
- IC50 (HUVEC): 9.9 nM
